Test results taken from ChEMBL document CHEMBL2407075, “Sulphonamido-quinoxalines: search for anticancer agent” (Eur J Med Chem, 2013).

Experiments:
Assay type in all cases: functional
CAKI-1 [1] = assay: Growth inhibition of human CAKI-1 cells after 48 hrs by sulforhodamine B assay; conditions: CAKI-1, 48 h, read-out: LC50 (the source's name)
How it was run: (§1)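 Adherent cells in RPMI 1640 with 5% FBS and 2 mM L-glutamine were plated at 5000–40,000 cells/well and grown 24 h. Five concentrations (0.01–100 µM, DMSO stock) were added for 48 h at 37 °C. Cells were fixed with cold TCA (10% final) and stained with SRB, read at 515 nm. GI50 came from log concentration–growth curves against time-zero and control plates.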

DU-145 = assay: Growth inhibition of human DU145 cells after 48 hrs by sulforhodamine B assay; conditions: DU-145, 48 h; for CC50: read-out: LC50 (the source's name); how it was run: as §1
HT-29 = assay: Growth inhibition of human HT-29 cells assessed as cell growth at 10^-5 M after 48 hrs by sulforhodamine B assay; conditions: HT-29, 48 h, read-out: Activity
How it was run: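 Five-dose screen at NCI. Cells in RPMI 1640 with 5% FBS and 2 mM L-glutamine, seeded at 5000–40,000 cells/well and grown 24 h at 37 °C, 5% CO2 before dosing, with time-zero plates TCA-fixed. Drug diluted from DMSO stock to 0.01, 0.1, 1, 10 and 100 µM final, 48 h. Cells fixed with cold TCA (10% final), stained with 0.4% SRB and read at 515 nm. Percent growth from Tz, control and test absorbances; GI50, TGI and LC50 from dose-response curves.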

NCI-H322M [2] = assay: Growth inhibition of human NCI-H322M cells assessed as cell growth at 10^-4 M after 48 hrs by sulforhodamine B assay; conditions: read-out: Activity
[3] = Growth inhibition of human NCI-ADR-RES cells after 48 hrs by sulforhodamine B assay; conditions: for CC50: read-out: LC50 (the source's name); how it was run: as §1
SF-268 = assay: Growth inhibition of human SF268 cells assessed as cell growth at 10^-7 M after 48 hrs by sulforhodamine B assay; conditions: SF-268, 48 h, read-out: Activity
MDA-MB-231 = assay: Growth inhibition of human MDA-MB-231 cells assessed as cell growth at 10^-7 M after 48 hrs by sulforhodamine B assay; conditions: MDA-MB-231, 48 h, read-out: Activity
SF-295 = assay: Growth inhibition of human SF295 cells assessed as cell growth at 10^-7 M after 48 hrs by sulforhodamine B assay; conditions: SF-295, 48 h, read-out: Activity
SW-620 [4] = assay: Growth inhibition of human SW620 cells assessed as cell growth at 10^-5 M after 48 hrs by sulforhodamine B assay; conditions: SW-620, 48 h, read-out: Activity
LOX IMVI [5] = assay: Growth inhibition of human LOXIMVI cells assessed as cell growth at 10^-7 M after 48 hrs by sulforhodamine B assay; conditions: read-out: Activity
UACC-257 = assay: Growth inhibition of human UACC257 cells assessed as cell growth at 10^-5 M after 48 hrs by sulforhodamine B assay; conditions: UACC-257, 48 h, read-out: Activity
SF-539 = assay: Growth inhibition of human SF539 cells assessed as cell growth at 10^-7 M after 48 hrs by sulforhodamine B assay; conditions: SF-539, 48 h, read-out: Activity
SW-620 [6] = assay: Growth inhibition of human SW620 cells assessed as cell growth at 10^-8 M after 48 hrs by sulforhodamine B assay; conditions: SW-620, 48 h, read-out: Activity
[7] = Growth inhibition of human HCC2998 cells after 48 hrs by sulforhodamine B assay; conditions: HCC 2998, 48 h; for CC50: read-out: LC50 (the source's name); how it was run: as §1
UACC-62 = assay: Growth inhibition of human UACC62 cells assessed as cell growth at 10^-7 M after 48 hrs by sulforhodamine B assay; conditions: UACC-62, 48 h, read-out: Activity
SR = assay: Growth inhibition of human SR cells after 48 hrs by sulforhodamine B assay; conditions: for CC50: read-out: LC50 (the source's name)
How it was run: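 Leukemia suspension cells in RPMI 1640 with 5% FBS and 2 mM L-glutamine were plated at 5000–40,000 cells/well and grown 24 h. Five concentrations (0.01–100 µM) were given for 48 h at 37 °C. Settled cells were fixed with 80% TCA (16% final) and SRB-stained, read at 515 nm. GI50 came from dose–response curves against time-zero and control plates.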

COLO 205 [8] = assay: Growth inhibition of human COLO205 cells assessed as cell growth at 10^-8 M after 48 hrs by sulforhodamine B assay; conditions: COLO 205, 48 h, read-out: Activity
How it was run: (§2)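 Five-dose NCI-60 run (0.01, 0.1, 1, 10 and 100 µM, as 10-fold dilutions from a DMSO stock made at 400× the top final level). Cells were grown in RPMI 1640 with 5% FBS and 2 mM glutamine and plated for 24 h. They were then exposed for 48 h at 37 °C and 5% CO2. TCA fixation was followed by SRB staining with A515 read-out. Percent growth was taken relative to time-zero and control plates.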

CAKI-1 [9] = assay: Growth inhibition of human CAKI-1 cells assessed as cell growth at 10^-7 M after 48 hrs by sulforhodamine B assay; conditions: CAKI-1, 48 h, read-out: Activity; how it was run: as §2
COLO 205 [10] = assay: Growth inhibition of human COLO205 cells after 48 hrs by sulforhodamine B assay; conditions: COLO 205, 48 h, read-out: LC50 (the source's name); how it was run: as §1
MOLT-4 = assay: Growth inhibition of human MOLT4 cells assessed as cell growth at 10^-6 M after 48 hrs by sulforhodamine B assay; conditions: MOLT-4, 48 h, read-out: Activity
LOX IMVI [11] = assay: Growth inhibition of human LOXIMVI cells assessed as cell growth at 10^-6 M after 48 hrs by sulforhodamine B assay; conditions: read-out: Activity
BT-549 = assay: Growth inhibition of human BT549 cells assessed as cell growth at 10^-7 M after 48 hrs by sulforhodamine B assay; conditions: BT-549, 48 h, read-out: Activity; how it was run: as §2
OVCAR-3 = assay: Growth inhibition of human OVCAR3 cells assessed as cell growth at 10^-8 M after 48 hrs by sulforhodamine B assay; conditions: OVCAR-3, 48 h, read-out: Activity
OVCAR-8 [12] = assay: Growth inhibition of human OVCAR8 cells assessed as cell growth at 10^-4 M after 48 hrs by sulforhodamine B assay; conditions: OVCAR-8, 48 h, read-out: Activity
OVCAR-8 [13] = assay: Growth inhibition of human OVCAR8 cells assessed as cell growth at 10^-6 M after 48 hrs by sulforhodamine B assay; conditions: OVCAR-8, 48 h, read-out: Activity
MDA-MB-435 = assay: Growth inhibition of human MDA-MB-435 cells assessed as cell growth at 10^-4 M after 48 hrs by sulforhodamine B assay; conditions: MDA-MB-435, 48 h, read-out: Activity
SK-MEL-5 = assay: Growth inhibition of human SK-MEL-5 cells assessed as cell growth at 10^-4 M after 48 hrs by sulforhodamine B assay; conditions: SK-MEL-5, 48 h, read-out: Activity
NCI-H322M [14] = assay: Growth inhibition of human NCI-H322M cells assessed as cell growth at 10^-6 M after 48 hrs by sulforhodamine B assay; conditions: read-out: Activity

Compound `O=S(=O)(Nc1ccc(Cl)cc1)c1ccc2nc(-c3ccccc3)c(-c3ccccc3)nc2c1` has a CC50 (CAKI-1 [1]) greater than 100 µM, a TGI (DU-145) greater than 100 µM and a CC50 (DU-145) greater than 100 µM. For the same compound, the growth at 10 µM (HT-29) was -55%, the growth at 100 µM (NCI-H322M [2]) was 88% and the TGI [3] was greater than 100 µM. The CC50 [3] was greater than 100 µM, the growth at 0.1 µM (SF-268) was 98% and the growth at 0.1 µM (MDA-MB-231) was 101%. It also gave a growth at 0.1 µM (SF-295) of 90%, a growth at 10 µM (SW-620 [4]) of 14% and a growth at 0.1 µM (LOX IMVI [5]) of 99%. For the same compound, the growth at 10 µM (UACC-257) was -24%, the growth at 0.1 µM (SF-539) was 96% and the growth at 0.01 µM (SW-620 [6]) was 93%. For the same compound, the TGI [7] was greater than 100 µM, the CC50 [7] was greater than 100 µM and the growth at 0.1 µM (UACC-62) was 87%. It also gave a CC50 (SR) greater than 100 µM, a growth at 0.01 µM (COLO 205 [8]) of 101% and a growth at 0.1 µM (CAKI-1 [9]) of 88%. The CC50 (COLO 205 [10]) was greater than 100 µM, the growth at 1 µM (MOLT-4) was 86% and the growth at 1 µM (LOX IMVI [11]) was 89%. For the same compound, the growth at 0.1 µM (BT-549) was 81%, the growth at 0.01 µM (OVCAR-3) was 100% and the growth at 100 µM (OVCAR-8 [12]) was 72%. The growth at 1 µM (OVCAR-8 [13]) was 92%, the growth at 100 µM (MDA-MB-435) was 76% and the growth at 100 µM (SK-MEL-5) was 52%. It also gave a growth at 1 µM (NCI-H322M [14]) of 98%.

Compound `O=S(=O)(Nc1ccccn1)c1ccc2nc(-c3ccccc3)c(-c3ccccc3)nc2c1` has a CC50 (CAKI-1 [1]) greater than 100 µM, a TGI (DU-145) greater than 100 µM and a CC50 (DU-145) greater than 100 µM. The growth at 10 µM (HT-29) was -37%, the growth at 100 µM (NCI-H322M [2]) was 65% and the CC50 [3] was greater than 100 µM. The growth at 0.1 µM (SF-268) was 91%, the growth at 0.1 µM (MDA-MB-231) was 107% and the growth at 0.1 µM (SF-295) was 91%. The growth at 10 µM (SW-620 [4]) was 14%, the growth at 0.1 µM (LOX IMVI [5]) was 97% and the growth at 10 µM (UACC-257) was -25%. For the same compound, the growth at 0.1 µM (SF-539) was 94%, the growth at 0.01 µM (SW-620 [6]) was 101% and the CC50 [7] was greater than 100 µM. For the same compound, the growth at 0.1 µM (UACC-62) was 92%, the GI50 (SR) was 1.4 µM and the CC50 (SR) was greater than 100 µM. The growth at 0.01 µM (COLO 205 [8]) was 98%, the growth at 0.1 µM (CAKI-1 [9]) was 93% and the CC50 (COLO 205 [10]) was 100 µM. For the same compound, the growth at 1 µM (MOLT-4) was 80%, the growth at 1 µM (LOX IMVI [11]) was 88% and the growth at 0.1 µM (BT-549) was 81%. For the same compound, the growth at 0.01 µM (OVCAR-3) was 92%, the growth at 100 µM (OVCAR-8 [12]) was 46% and the growth at 1 µM (OVCAR-8 [13]) was 85%. It also gave a growth at 100 µM (MDA-MB-435) of 76%, a growth at 100 µM (SK-MEL-5) of 41% and a growth at 1 µM (NCI-H322M [14]) of 108%.
